Inconclusive results are not listed.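 Rule for the calls, unless noted: active = viability increase at or above a cutoff of the median across tested compounds plus 3 SD (cut at about 8.5% in these data, passing the limit was not always enough); inconclusive = some gains above the cutoff, reason not given; inactive = the rest.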
Assays:
[1] = S. cerevisiae growth inhibition in permissive medium (OD615), pilot counter-assay for S. cerevisiae lifespan shortening project, permissive growth control (AID 705;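 active = growth inhibition above 25% in both replicates, a cutoff set 3 SD above the mean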); details: OD615, 24 h, at 10 µM, active compounds read high
Method in brief: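 assay system = Saccharomyces cerevisiae strain carrying genetically modified DeaD replicative-lifespan system | medium = SC raffinose/galactose permissive medium | dosing = 10 µM single dose, 0.25% DMSO | schedule = 24 h compound exposure at 30 °C after 4 h pre-growth | measured by = OD at 615 nm | read-out basis = growth inhibition from lowered OD615 after 24 h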

[2] = S. cerevisiae growth inhibition in restrictive medium, OD615, pilot screen, restrictive growth control, yeast lifespan reduction project (AID 706;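 active = growth inhibition above a set limit, 3 SD over mean compound inhibition, in both replicates, cut at about 43% in these data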;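 note: modified DeaD lifespan yeast strain shifted to restrictive glucose medium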); details: OD615, 48 h, at 10 µM, active compounds read high
Method in brief: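 Buffer or medium: CSMM-D glucose medium. Material: genetically modified Saccharomyces cerevisiae, DeaD replicative lifespan assay strain. Times: 48 h compound exposure at 30 °C. Measured by: optical density at 615 nm.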

[3] = doxorubicin toxicity protection in MRP-1 cells – H69AR cells, CellTiter-Glo, duplicate, MRP-1 activator project, pilot screen (AID 807); details: H69AR viability with doxorubicin, CellTiter-Glo luminescence; at 10 µM; active compounds read high;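 note: compound pretreatment 18-22 h then 72 h combined with doxorubicin; 0% = doxorubicin alone and 100% = vehicle without doxorubicin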
[4] = viability of HCT116 without oncogenic beta-catenin – human colon tumor cells, pilot screen (AID 823;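 active = cell viability at or below a set limit in both duplicate runs, the limit being the all-compound median minus 4 SD, cut at about 23% in these data, passing the limit was not always enough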;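 note: 0% = wells killed by 20 µM Hyamine and 100% = untreated DMSO cell wells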); details: HCT116 beta-catenin knockout viability, CellTiter-Glo, 60 h; at 10 µM; active compounds read low
[5] = viability of PTEN-null HCT116 cells – cell-based, HCT116 clonal line, CellTiter-Glo, pilot screen (AID 824;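 active = viability at or below 27.92% in each of two runs, the all-compound median minus 4 SD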;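 note: 0% = 20 µM Hyamine control and 100% = vehicle cell control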); details: HCT116 PTEN-deleted viability, 60 h, at 10 µM, active compounds read low
[6] = RAM pathway blockade in budding yeast – dse1pr::URA3 reporter, 5-FOA selection, pilot screen (AID 869;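 active = inhibition over a set limit, the all-compound mean plus 3 SD, in both replicate runs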;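 note: 0% = DMSO wells with no growth and 100% = 10 µM 1-NA-PP1 with full growth; RAM network block rescues cells from 5-FOA so hits raise OD615 growth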); details: S. cerevisiae dse1pr::URA3 5-FOA growth, OD615, 2 d; at 10 µM; active compounds read high; strain carries analog-sensitive mutant Cbk1 kinase
[7] = RAM signaling pathway blockade in yeast – S. cerevisiae, Pdr1DBD-CYC8 efflux-inhibited sensitized strain, primary screen (AID 1298;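 active = RAM network inhibition above 8.4% in each of two replicates, 3 SD over the compound average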;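 note: 0% = DMSO untreated cells without growth and 100% = 10 µM 1-NA-PP1 full growth; higher means more yeast growth rescued from 5-FOA killing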); details: S. cerevisiae cbk1-as DSE1-URA3 strain, 5-FOA growth OD615, 2 d; at 50 µM; active compounds read high

CCCCOc1ccc(C2(C)CC(=O)NC2=O)cc1 (stereo not given)
inactive: growth inhibition [1] 19.7% | growth inhibition [2] 10.9% | viability increase [3] -1.56% | viability [4] 95.3% | viability [5] 91.8% | inhibition [6] 0.425% | RAM network inhibition [7] -1.18%

CCC1CCCCN1C(=O)CSc1nc(N)c(NC(=O)c2ccco2)c(=O)[nH]1 (stereo not given)
inactive: growth inhibition [1] 12.5% | growth inhibition [2] 10.7% | viability increase [3] -2.48% | viability [4] 106% | viability [5] 99% | inhibition [6] 2.09% | RAM network inhibition [7] 2.2%

COc1ccccc1C1C(C(N)=O)=C(C)Nc2nc(-c3ccccc3Cl)nn21 (stereo not given)
inactive: growth inhibition [1] -4.68% | growth inhibition [2] -4.21% | viability increase [3] -2.13% | viability [4] 92.9% | viability [5] 95.8% | inhibition [6] 0.48% | RAM network inhibition [7] -2.19%

Cc1oc(-c2ccccc2F)nc1CS(=O)CC(=O)NCc1ccc2c(c1)OCO2 (stereo not given)
inactive: growth inhibition [1] -13.9% | growth inhibition [2] 2.87% | viability increase [3] -1.41% | viability [4] 94.2% | viability [5] 89.3% | inhibition [6] 2% | RAM network inhibition [7] 7.13%

CC(=NCCc1ccccc1)C1=C(O)COC1=O
inactive: growth inhibition [1] 4.12% | growth inhibition [2] -6.99% | viability increase [3] -2.71% | viability [4] 98.2% | viability [5] 99.9% | inhibition [6] 0.87% | RAM network inhibition [7] 2.27%

C=CCNC(=O)COc1ccc(Br)cc1Cl
inactive: growth inhibition [1] -15.7% | growth inhibition [2] -6.88% | viability increase [3] 1.27% | viability [4] 99% | viability [5] 91.2% | inhibition [6] 1.36% | RAM network inhibition [7] 9.74%

CCOC(=O)c1cc2c(n(-c3ccc(C)cc3)c1=O)CCCC2=O
inactive: growth inhibition [1] -9.02% | growth inhibition [2] -16.6% | viability increase [3] -3.28% | viability [4] 99.3% | viability [5] 94.8% | inhibition [6] 0.59% | RAM network inhibition [7] 2.29%

Cc1nc(SCC(=O)NCc2ccco2)c2oc3ccccc3c2n1
inactive: growth inhibition [1] -0.535% | growth inhibition [2] 1.3% | viability increase [3] -2.69% | viability [4] 95.2% | viability [5] 94% | inhibition [6] 0.86% | RAM network inhibition [7] 2.53%

N#CC1=C(SCC(N)=O)NC(=O)CC1c1ccccc1Cl (stereo not given)
inactive: growth inhibition [1] -3.39% | growth inhibition [2] -17.1% | viability increase [3] -2.43% | viability [4] 98% | viability [5] 96.5% | inhibition [6] 0.635% | RAM network inhibition [7] -0.49%

N#CC1=C2C=CC=CN2CC1=O
inactive: growth inhibition [1] -23.9% | growth inhibition [2] -15.7% | viability increase [3] -2.42% | viability [4] 91.2% | viability [5] 93.1% | inhibition [6] 1.7% | RAM network inhibition [7] 2.23%

COc1ccc(Cl)cc1NC(=O)Cn1c(=O)n2nc(C)nc2c2ccccc21
inactive: growth inhibition [1] -7.69% | growth inhibition [2] 3.31% | viability increase [3] -7.15% | viability [4] 90.9% | viability [5] 87.8% | inhibition [6] 0.175% | RAM network inhibition [7] 6.46%

CCn1cc(SCC(=O)NCc2ccc3c(c2)OCO3)c2ccccc21
inactive: growth inhibition [1] -9.14% | growth inhibition [2] -8.28% | viability increase [3] -1.84% | viability [4] 97.9% | viability [5] 92.7% | inhibition [6] 0.495% | RAM network inhibition [7] 3.73%

O=C(Nc1cccc(OC(F)(F)F)c1)c1ccc(Br)o1
inactive: growth inhibition [1] -1.13% | growth inhibition [2] 9.08% | viability increase [3] 1.31% | viability [4] 81.6% | viability [5] 75.1% | inhibition [6] 2.96% | RAM network inhibition [7] 0.92%

CC(C)(C)c1nnc2sc(SCC(=O)c3cccs3)nn2c1=O
inactive: growth inhibition [1] -4.01% | growth inhibition [2] -13.1% | viability increase [3] -6% | viability [4] 71.1% | viability [5] 81.8% | inhibition [6] 2.62% | RAM network inhibition [7] 5.25%

CCOC(=O)c1c(C)c(-c2ccccc2)n(CC(=O)N2CCCC2)c1C
inactive: growth inhibition [1] -8.25% | growth inhibition [2] -12.4% | viability increase [3] -3.38% | viability [4] 87.6% | viability [5] 92.3% | inhibition [6] 1.31% | RAM network inhibition [7] 2.73%
